Test results published in ChEMBL document CHEMBL2417469, “Synthesis of novel analogs of 2-pyrazoline obtained from [(7-chloroquinolin-4-yl)amino]chalcones and hydrazine as potential antitumor and antimalarial agents” (Eur J Med Chem, 2013).

Columns and labels:
Assay type in all cases: functional
[1] = system: SK-OV-3; test: Cytotoxicity against human SKOV3 cells after 48 hrs by SRB assay; details: SK-OV-3, 48 h
How it was run: (§1)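 NCI 60-cell-line screen. Cells preincubated 24 h at 37 °C, 5% CO2; time-zero plates TCA-fixed. Compounds dissolved in DMSO and tested at five concentrations (100, 10, 1.0, 0.1, 0.01 µM) for 48 h continuous exposure. Adherent cells fixed with cold TCA (10% final), then SRB stained; absorbance at 515 nm. GI50, TGI and LC50 calculated from growth relative to time-zero and untreated controls.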

[2] = system: HCT-116; test: Cytotoxicity against human HCT116 cells after 48 hrs by SRB assay; details: HCT-116, 48 h; how it was run: as §1
[3] = system: CCRF-CEM; test: Cytotoxicity against human CCRF-CEM cells after 48 hrs by SRB assay; how it was run: as §1
[4] = system: SK-MEL-2; test: Cytotoxicity against human SK-MEL-2 cells after 48 hrs by SRB assay; details: SK-MEL-2, 48 h; how it was run: as §1
[5] = system: HCT-15; test: Cytotoxicity against human HCT15 cells after 48 hrs by SRB assay; details: HCT-15, 48 h; how it was run: as §1
[6] = system: CAKI-1; test: Cytotoxicity against human Caki1 cells after 48 hrs by SRB assay; details: CAKI-1, 48 h; how it was run: as §1
[7] = system: T47D; test: Cytotoxicity against human T47D cells after 48 hrs by SRB assay
How it was run: (§2)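 NCI 60-cell screen. Cells grew 24 h (37 °C, 5% CO2) before compound was added. Compounds were in DMSO and diluted in medium with gentamicin, then tested at five levels (100, 10, 1.0, 0.1, 0.01 µM) with 48 h continuous exposure. Adherent cells were fixed with TCA (10% final) and stained with 0.4% SRB, absorbance read at 515 nm. A time-zero plate was included. LC50 is the concentration giving 50% loss of protein relative to time zero.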

[8] = system: BT-549; test: Cytotoxicity against human BT549 cells after 48 hrs by SRB assay; details: BT-549, 48 h; how it was run: as §1
[9] = system: UACC-62; test: Cytotoxicity against human UACC62 cells after 48 hrs by SRB assay; details: UACC-62, 48 h; how it was run: as §2
[10] = system: SK-MEL-5; test: Cytotoxicity against human SK-MEL-5 cells after 48 hrs by SRB assay; details: SK-MEL-5, 48 h; how it was run: as §1
[11] = system: Hs-578T; test: Cytotoxicity against human Hs578T cells after 48 hrs by SRB assay; how it was run: as §1
[12] = system: 786-0; test: Cytotoxicity against human 786-0 cells after 48 hrs by SRB assay; details: 786-0, 48 h; how it was run: as §1
[13] = system: NCI-H460; test: Cytotoxicity against human NCI-H460 cells after 48 hrs by SRB assay; details: NCI-H460, 48 h; how it was run: as §1
[14] = system: ACHN; test: Cytotoxicity against human ACHN cells after 48 hrs by SRB assay; how it was run: as §1
[15] = system: SN12C; test: Cytotoxicity against human SN12C cells after 48 hrs by SRB assay; how it was run: as §1
[16] = system: MDA-MB-468; test: Cytotoxicity against human MDA-MB-468 cells after 48 hrs by SRB assay; details: MDA-MB-468, 48 h; how it was run: as §1
[17] = system: M14; test: Cytotoxicity against human M14 cells after 48 hrs by SRB assay; details: M14, 48 h; how it was run: as §1
[18] = system: COLO 205; test: Cytotoxicity against human COLO205 cells after 48 hrs by SRB assay; details: COLO 205, 48 h; how it was run: as §1
[19] = system: A549; test: Cytotoxicity against human A549/ATCC cells after 48 hrs by SRB assay; details: A549, 48 h; how it was run: as §1
[20] = system: HOP-92; test: Cytotoxicity against human HOP92 cells after 48 hrs by SRB assay; details: HOP-92, 48 h; how it was run: as §1
[21] = system: NCI-H23; test: Cytotoxicity against human NCI-H23 cells after 48 hrs by SRB assay; details: NCI-H23, 48 h; how it was run: as §1
[22] = system: MDA-MB-435; test: Cytotoxicity against human MDA-MB-435 cells after 48 hrs by SRB assay; details: MDA-MB-435, 48 h; how it was run: as §1
[23] = system: SK-MEL-28; test: Cytotoxicity against human SK-MEL-28 cells after 48 hrs by SRB assay; details: SK-MEL-28, 48 h; how it was run: as §1
[24] = system: HT-29; test: Cytotoxicity against human HT-29 cells after 48 hrs by SRB assay; details: HT-29, 48 h; how it was run: as §1
[25] = system: MCF7; test: Cytotoxicity against human MCF7 cells after 48 hrs by SRB assay; details: MCF7, 48 h; how it was run: as §1
[26] = system: OVCAR-8; test: Cytotoxicity against human OVCAR8 cells after 48 hrs by SRB assay; details: OVCAR-8, 48 h; how it was run: as §1
[27] = system: RPMI-8226; test: Cytotoxicity against human RPMI8226 cells after 48 hrs by SRB assay; details: RPMI-8226, 48 h; how it was run: as §1
[28] = system: NCI/ADR-RES; test: Cytotoxicity against human NCI/ADR-RES cells after 48 hrs by SRB assay; how it was run: as §1
[29] = system: Malme-3M; test: Cytotoxicity against human MALME-3M cells after 48 hrs by SRB assay; how it was run: as §1
[30] = system: HL-60(TB); test: Cytotoxicity against human HL-60(TB) cells after 48 hrs by SRB assay; details: HL-60, 48 h; how it was run: as §1
[31] = system: NCI-H522; test: Cytotoxicity against human NCI-H522 cells after 48 hrs by SRB assay; details: NCI-H522, 48 h; how it was run: as §1
[32] = system: LOX IMVI; test: Cytotoxicity against human LOXIMVI cells after 48 hrs by SRB assay; how it was run: as §1
[33] = system: KM12; test: Cytotoxicity against human KM12 cells after 48 hrs by SRB assay; details: KM12, 48 h; how it was run: as §1
[34] = system: HOP-62; test: Cytotoxicity against human HOP62 cells after 48 hrs by SRB assay; details: HOP-62, 48 h; how it was run: as §1
[35] = system: SR; test: Cytotoxicity against human SR cells after 48 hrs by SRB assay; how it was run: as §2
[36] = system: OVCAR-3; test: Cytotoxicity against human OVCAR3 cells after 48 hrs by SRB assay; details: OVCAR-3, 48 h; how it was run: as §1
[37] = read-out: LC50 (the source's name)

`O=CN1N=C(c2cccc(Nc3ccnc4cc(Cl)ccc34)c2)CC1c1ccc(Cl)cc1` (configuration not stated) was tested, and the GI50 [1] was 3.48 µM, the LC50 (concentration killing 50% of cells) [1] was greater than 100 µM and the GI50 [2] was 600 nM. It also gave an LC50 [2] greater than 100 µM, a GI50 [3] of 2340 nM and an LC50 (concentration killing 50% of cells relative to time zero) [3] greater than 100 µM. It also gave a GI50 [4] of 2050 nM, an LC50 [4] greater than 100 µM and a GI50 [5] of 900 nM. It also gave an LC50 (concentration killing 50% of cells relative to time zero) [5] greater than 100 µM, a GI50 [6] of 950 nM and an LC50 [6] greater than 100 µM. The GI50 [7] was 2630 nM, the LC50 (concentration giving 50% cell kill relative to time zero) [7] was greater than 100 µM and the GI50 [8] was 1360 nM. For the same molecule, the LC50 (50% net cell kill vs time zero) [8] was greater than 100 µM, the GI50 [9] was 1630 nM and the CC50 [9, 37] was greater than 100 µM. For the same molecule, the GI50 [10] was 1860 nM, the LC50 (concentration killing 50% of cells present at time zero) [10] was greater than 100 µM and the GI50 [11] was 1970 nM. The LC50 (50% net cell kill) [11] was greater than 100 µM, the GI50 [12] was 4.73 µM and the LC50 [12] was greater than 100 µM. It also gave a GI50 [13] of 790 nM, an LC50 [13] greater than 100 µM and a GI50 [14] of 5.18 µM. The CC50 [14, 37] was greater than 100 µM, the GI50 [15] was 3.86 µM and the LC50 (50% net cell kill relative to time zero) [15] was greater than 100 µM. The GI50 [16] was 420 nM, the LC50 [16] was greater than 100 µM and the GI50 [17] was 1040 nM. It also gave a CC50 [17, 37] greater than 100 µM, a GI50 [18] of 1390 nM and an LC50 [18] greater than 100 µM. For the same molecule, the GI50 [19] was 940 nM, the CC50 [19, 37] was greater than 100 µM and the GI50 [20] was 650 nM. It also gave an LC50 (concentration killing 50% of cells) [20] greater than 100 µM, a GI50 [21] of 2480 nM and a CC50 [21, 37] greater than 100 µM. For the same molecule, the GI50 [22] was 290 nM, the LC50 [22] was greater than 100 µM and the GI50 [23] was 5.63 µM. It also gave a CC50 [23, 37] greater than 100 µM, a GI50 [24] of 480 nM and an LC50 [24] greater than 100 µM. For the same molecule, the GI50 [25] was 810 nM, the CC50 [25, 37] was greater than 100 µM and the GI50 [26] was 3.8 µM. It also gave an LC50 (50% net cell kill) [26] greater than 100 µM, a GI50 [27] of 2450 nM and an LC50 (concentration killing 50% of cells) [27] greater than 100 µM. For the same molecule, the GI50 [28] was 760 nM, the CC50 [28, 37] was greater than 100 µM and the GI50 [29] was 1630 nM. The LC50 [29] was greater than 100 µM, the GI50 [30] was 1100 nM and the CC50 [30, 37] was 40.2 µM. The GI50 [31] was 800 nM, the CC50 [31, 37] was greater than 100 µM and the GI50 [32] was 1560 nM. For the same molecule, the LC50 [32] was 50.4 µM, the GI50 [33] was 590 nM and the LC50 (concentration killing 50% of cells) [33] was greater than 100 µM. The GI50 [34] was 1910 nM, the LC50 (50% lethal concentration) [34] was greater than 100 µM and the GI50 [35] was 370 nM. It also gave an LC50 [35] greater than 100 µM, a GI50 [36] of 1200 nM and an LC50 [36] greater than 100 µM.
